Screens as filed in PubChem BioAssay.
The list is not random: actives were taken first. Their share in the collection is about 0.81%.
DTT redox prof – compounds producing H2O2 with reducing agent – biochemical, NIH compound library profiling, artefact control for MLSCN library redox annotation, primary screen | DTT-dependent redox cycling H2O2, phenol red/HRP absorbance; 100% = 100 µM peroxide control, 0% = buffer | activation, % at 10 µM | 0.03% of 200,000 active;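 active = activation of at least 50% relative to the plate's high and low controls in the primary single-dose screen; inactive = activation below 50%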;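 note: compound incubated with DTT at 0.8 mM final as the reducing agent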
PKD1 kinase inh – PKD1 (human) kinase inhibition; PKD1 kinase fluorescence polarization assay; inhibition, % (test concentration not listed); 0.056% of 200,000 active; AID 797; in the data active = inhibition above about 50%
Rad51 HR inh – blocks human Rad51 in homologous recombination | Q06609 | hRad51 DNA strand exchange, fluorescence dequenching | inhibition, % at 10 µM | 0.085% of 200,000 active;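 active = inhibition above 40% at the single screening dose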
Target sequence (Q06609 whole entry, looked up): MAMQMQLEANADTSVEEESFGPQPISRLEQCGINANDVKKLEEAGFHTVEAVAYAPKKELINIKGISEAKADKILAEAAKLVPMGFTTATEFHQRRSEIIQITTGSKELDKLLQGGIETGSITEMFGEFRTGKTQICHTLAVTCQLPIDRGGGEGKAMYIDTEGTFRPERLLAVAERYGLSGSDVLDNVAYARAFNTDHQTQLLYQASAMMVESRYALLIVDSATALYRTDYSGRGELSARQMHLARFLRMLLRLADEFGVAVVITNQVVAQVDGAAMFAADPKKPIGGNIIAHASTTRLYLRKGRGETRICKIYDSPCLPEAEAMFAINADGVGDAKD
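System: human Rad51 nucleoprotein filaments preassembled on unlabelled ssDNA. Reagent: labelled 47-mer dsDNA for strand exchange. Schedule: 30-min compound preincubation and 15-min exchange, both room temperature. Measured by: FRET fluorescence dequenching, excitation 485 nm, emission 520 nm. Read-out: Fluorescence-based percent inhibition, control- and blank-normalised. Benchmarks: plate controls and plate blanks.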
Pf gametocyte – inhibitors of late stage P. falciparum gametocyte viability; inhibition, % at 10.9 µM; P. falciparum stage V gametocytes, ATP luminescence, 24 h; 0.065% of 150,000 active;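 active = inhibition above the mean plus 3 SD of compounds within the control limits, set per campaign, cut at about 38% in these data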
Calpain2 inh – inhibitors of pig calpain II; purified calpain II, fluorogenic peptide substrate, 30 min; inhibition, % at 16 µM; 0.37% of 220,000 active; AID 1236;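 active = inhibition above about 50%, limit read from the data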
Efa HMGR inh – inhibitors of class II HMG-CoA reductase from Enterococcus faecalis; purified E. faecalis HMGR, NADPH absorbance 340 nm kinetic; inhibition, % at 10 µM; 0.41% of 190,000 active;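 active = inhibition above a set limit, the median over all tested compounds plus 3 SD, cut at about 9.5% in these data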;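 note: enzyme runs in reverse so mevalonate oxidation gives rising NADPH absorbance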
A number is an active result; 0 = inactive; - = no result shown.

SMILES | DTT redox prof | PKD1 kinase inh | Rad51 HR inh | Pf gametocyte | Calpain2 inh | Efa HMGR inh
COC(=O)/C=C1\OC(c2ccccc2)=CC1=O | 0 | 0 | 0 | - | 0 | 0
S=C(NCc1ccc(Cl)cc1)NC1CCN(Cc2ccccc2)CC1 | 0 | 0 | - | 0 | 54.0 | 0
CC(C)(C)c1ccc(N/N=C(\C#N)S(=O)(=O)C(C)(C)C)cc1 | 0 | 0 | 0 | 0 | 0 | 0
O=C1C=C(c2ccc(Oc3ccccc3)cc2)C[C@@H](c2ccc(F)cc2)C1 | - | - | - | 0 | - | -
CC(C)c1ccccc1NC(=S)N1CCN(Cc2ccc3c(c2)OCO3)CC1 | 0 | 0 | 48.1 | - | 0 | 0
CCCCC(=O)Nc1nnc(C2=COCCO2)o1 | 0 | 0 | 0 | 0 | 0 | 17.5
COc1ccc(N2CCN(C(c3ccccc3OC)c3nnnn3C3CCCC3)CC2)cc1 (stereo unspecified) | 0 | 0 | 0 | 0 | 0 | 0
COc1ccc(NC(=O)N(C)C[C@H]2Oc3c(NC(=O)C4CC4)cccc3C(=O)N([C@H](C)CO)C[C@@H]2C)cc1 | - | - | - | 0 | - | -
Cc1sc(NC(=O)c2cccs2)nc1-c1ccccc1 | 0 | 0 | 0 | 0 | 0 | 0
Cc1ccc(C(=O)N/N=C/C=C/c2ccccc2)o1 | 0 | 0 | 0 | 0 | 0 | 10.9
CCCc1ccc(OCc2ccccc2)c2c(=O)cc(C(=O)OCC)oc12 | - | - | 0 | 0 | 0 | -
CCCCN(C(=O)c1ccc(S(=O)(=O)N(C)C)cc1)c1nc2ccccc2s1 | 0 | 0 | 0 | 0 | 0 | 0
Brc1c(NC2=NCCN2)ccc2nccnc12 | 0 | 0 | 0 | - | 0 | 17.8
O=C(NCc1ccco1)C1CCCN(S(=O)(=O)c2ccc(Br)cc2)C1 (stereo unspecified) | 0 | 0 | 0 | 0 | 0 | 10.6
CCOC(=O)c1c(CN(CC)CC)oc2ccc(OC)cc12 | 0 | 0 | 0 | - | 0 | 11.7
O=C(NNC(=O)C1CCN(S(=O)(=O)c2ccc(Cl)cc2)CC1)c1ccncc1 | 0 | 0 | 0 | - | 0 | 13.4
O=C(OCCN1C(=O)c2ccccc2C1=O)c1ccc(S(=O)(=O)N2CCCCCC2)cc1 | 0 | 0 | 0 | - | 68.4 | 0
CC(C)c1cc(C(F)(F)F)n2nc(C(=O)Nc3ccc(-n4cnnn4)cc3)cc2n1 | - | - | 0 | 0 | 0 | -
Cc1ccc(C2/C(=C(\O)c3ccc4c(c3)OCCO4)C(=O)C(=O)N2CCCN(C)C)o1 (stereo unspecified) | 0 | 0 | 94.0 | - | 0 | 0
Cc1cc(Nc2ccccc2)nc(NCc2ccccc2)n1 | 0 | 0 | 0 | 0 | 0 | 0
CCN(CC)c1ccc(NC(=O)COc2ccccc2C)cc1S(=O)(=O)Nc1ccccc1OC | 0 | 0 | 0 | 0 | 0 | 0
Cc1nn(Cc2ccc(Cl)cc2Cl)c(C)c1NC(=O)CCl | 0 | 0 | 0 | 0 | 0 | 0
Cc1ccc2oc(-c3ccc(NC(=O)c4ccc5c(c4)OCO5)cc3)nc2c1 | 0 | 0 | 0 | 0 | 0 | 0
O=C(COC(=O)CCc1ccccc1)NC12CC3CC(CC(C3)C1)C2 | 0 | 0 | 0 | 0 | 50.1 | 0
OCCc1c[nH]c2ccc(OCc3ccccc3)cc12 | - | - | - | 0 | - | -
SMILES | DTT redox prof | PKD1 kinase inh | Rad51 HR inh | Pf gametocyte | Calpain2 inh | Efa HMGR inh
Cc1sc(NC(=S)NC(=O)c2cccs2)nc1-c1ccc(C(C)C)cc1 | 0 | 0 | 0 | - | 62.4 | 0
CSc1ccc(S(=O)(=O)Nc2ccc(OCC(=O)N3CCOCC3)cc2)cc1 | 0 | 0 | 0 | 0 | 0 | 0
CS(=O)(=O)Nc1ccc(C(=O)N2CCc3ccccc3C2)cc1 | 0 | 0 | 0 | - | 0 | 0
C[C@H](CO)N1C[C@H](C)[C@H](CN(C)S(=O)(=O)c2ccccc2)Oc2c(NS(C)(=O)=O)cccc2C1=O | - | - | - | 0 | - | -
O=S(=O)(Nc1ccc(C(F)(F)F)cn1)c1ccccc1 | - | - | 0 | 0 | 0 | -
O=C(c1ccc2c(c1)OCO2)C1CCCN(C(=O)c2cnn(Cc3ccccc3)c2)C1 (stereo unspecified) | 0 | 0 | 0 | 0 | 0 | 0
CS(=O)(=O)c1ccc(C(=O)N2CCc3ccccc3C2)cc1 | 0 | 0 | 0 | 0 | 59.5 | 0
COc1ccc(/C=N/NC(=O)C(C)Sc2ccccn2)cc1[N+](=O)[O-] (stereo unspecified) | 0 | 0 | 0 | 0 | 0 | 14.5
C[C@H](CO)N1C[C@H](C)[C@@H](CN(C)S(C)(=O)=O)Oc2ccc(NC(=O)C3CC3)cc2C1=O | - | - | - | 0 | - | -
O=C(N/N=C/c1cccn1-c1ccc([N+](=O)[O-])cc1)c1cccnc1 | - | - | 0 | 0 | 0 | -
CC(=O)N(c1cccc(C(F)(F)F)c1)c1nc(/C=C/C(=O)O)cs1 | - | - | 40.3 | 0 | 0 | -
COc1cc2c(cc1OC)CN(C(=S)Nc1ccc(C)cc1C)CC2 | 0 | 0 | 0 | 47.5 | 0 | 0
Cc1ccc(CN2[C@@H](CC3CCCCC3)COCCS2(=O)=O)cc1 | - | - | - | 0 | - | -
Cc1ccc(C#CC[N+]2(C)CCCCC2)cc1 | - | - | 0 | 0 | 0 | -
Cc1cccc(C(=O)N2CCC(=O)N(C(COCc3ccccc3)Cc3ccccc3)CC2)c1 (stereo unspecified) | 0 | 0 | 0 | 0 | 0 | 15.5
C/C(=N\NC(=S)NC1CCCCC1)c1ccc(OC(F)F)cc1OC(F)F | 0 | 0 | 0 | - | 53.9 | 0
Cc1nn(Cc2ccc(Cl)cc2Cl)c(C)c1NC(=O)c1nn(C)cc1Cl | 0 | 0 | 0 | - | 59.7 | 0
CCOC(=O)c1c(NC(=O)CSc2nnnn2C)sc(C)c1-c1ccc(C)cc1 | 0 | 0 | 0 | - | 55.8 | 0
CC(=O)Nn1c(-c2ccccc2)cc2ccccc21 | 0 | 0 | 85.3 | 0 | 0 | 0
COc1ccccc1NC(=O)Cc1noc(CSc2nnc(C)n2C)n1 | 0 | 0 | 0 | 0 | 0 | 0
CN(C)CCCNC(=O)c1cc(C(=O)C2CCCCC2)c[nH]1 | 0 | 0 | 0 | 0 | 0 | 16.8
Cc1cccc(Nc2ncccc2C(=O)NCc2cccs2)c1C | 0 | 0 | 0 | 0 | 54.2 | 0
COc1ccccc1C(=O)O/N=C(/C)c1ccc(N2C(=O)C3CCCCC3C2=O)cc1 (stereo unspecified) | 0 | 0 | 0 | 0 | 54.1 | 0
C/C(=N/NC(=O)c1cc(-c2cccc([N+](=O)[O-])c2)n[nH]1)c1ccc(Cl)cc1 | 0 | 0 | 0 | 0 | 68.2 | 0
CC(C)c1ccccc1NC(=S)NN(Cc1ccccc1)c1ccccc1 | 0 | 0 | 0 | 0 | 50.5 | 0
SMILES | DTT redox prof | PKD1 kinase inh | Rad51 HR inh | Pf gametocyte | Calpain2 inh | Efa HMGR inh
CSc1nc(N)nc(C2CC2)n1 | - | - | 0 | 0 | 0 | -
COc1ccccc1-n1c(C)c(C(C)=O)c2cc(O)ccc21 | - | - | - | 0 | - | -
COc1ccc(NC(=O)c2cncc(Br)c2)c(S(=O)(=O)N2CCOCC2)c1 | 0 | 0 | 0 | - | 0 | 11.4
O=C(O)C(C(O)c1ccc([N+](=O)[O-])cc1)[n+]1ccccc1 (stereo unspecified) | - | - | - | 0 | - | -
COC(=O)[C@H](Cc1ccccc1)NC(=O)O[C@@H]1C(=O)c2cc(Br)ccc2O[C@H]1c1cccc(OC)c1 | 0 | 0 | - | - | 0 | 11.1
C=CCN=C1NN=C(c2ccc3c(c2)OCCO3)CS1 | 0 | 0 | 0 | 0 | 0 | 0
CCc1ccc(S(=O)(=O)Nc2cc(SCC(=O)O)c(O)c3ccccc23)cc1 | 0 | 0 | 0 | 0 | 0 | 10.3
CC(=O)Nc1ccc(NC(=O)/C=C/c2cccc(C(F)(F)F)c2)cc1 | 0 | 0 | 0 | 0 | 0 | 0
COc1ccc(OC)c(NC(=O)c2ccccc2NS(=O)(=O)c2cccc3cccnc23)c1 | 0 | 0 | 55.5 | - | 0 | 0
